Measurements from article PMC4973383 (Acta Pharmacologica Sinica, 2016).

What was measured:
HCT8/ADR cells [1] = test: Intranuclear distribution by confocal microscopy; format: cell-based, human; details: 4 h incubation, DAPI counterstain
How it was run: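 HCT8/ADR cells were seeded at 2×10^4 per well in RPMI-1640 with 10% FBS and grown 24 h. They were incubated 4 h with test nanoparticles or free Dox, washed twice in ice-cold PBS, and fixed in fresh 4% paraformaldehyde for 15 min at room temperature. Nuclei were counterstained with DAPI and imaged by confocal laser scanning microscopy for Dox fluorescence.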

HCT8/ADR cells [2] = test: Effect of verapamil; format: cell-based, human; details: HCT8/ADR cells pretreated with verapamil 50 μmol/L for 2 h; drug incubation 1 h or 2 h; flow cytometry
HCT8 cells = test: In vitro cytotoxicity, MTT assay; format: cell-based, human; details: 48 h, Dox-equivalent concentration
How it was run: (§1)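 HCT8 and HCT8/ADR cells were grown in RPMI-1640 with 10% FBS, streptomycin and penicillin at 37 °C under 5% CO₂. Cells were seeded at 5×10^3 per well and grown 24 h, then exposed to varying concentrations of test nanoparticles or free Dox for 48 h. MTT (5 mg/mL stock) was added for a further 4 h, then DMSO. Absorbance was read at 490 nm and viability calculated. Run in triplicate.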

HCT8/ADR cells [3] = test: In vitro cytotoxicity, MTT assay; format: cell-based, human; details: 48 h, concentration up to 20 μg/mL
How it was run: as §1

BALB/c-nu nude mice = test: Preliminary treatment safety in tumor-bearing nude mice; format: in vivo
How it was run: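 Female BALB/c-nu nude mice aged 3-4 weeks received 1×10^6 HCT8/ADR cells subcutaneously on the back. They were randomised into five groups of six: PBS, test nanoparticles or Dox given peritumorally, and test nanoparticles or Dox given intravenously. Dosing started at about 100 mm³ tumour volume, at 2 mg/kg Dox-equivalent every two days over 22 d. Body weight was monitored. At endpoint, organs were weighed, organ coefficient was taken as organ weight/body weight×100%, and histology was done.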

COc1cccc2c1C(=O)c1c(O)c3c(c(O)c1C2=O)C[C@@](O)(C(=O)CO)C[C@@H]3O[C@H]1C[C@H](N)[C@H](O)[C@H](C)O1 [Dox, Doxorubicin]
Dox-related red fluorescence, intranuclear accumulation (HCT8/ADR cells [1]): hardly observed
change of uptake efficiency after verapamil (HCT8/ADR cells [2]): clearly increased uptake efficiency
IC50 (cell proliferation) (HCT8 cells): approximately 1 μg/mL
antitumor activity (cytotoxicity) (HCT8/ADR cells [3]): ineffective
body weight change (BALB/c-nu nude mice; Dox dose 2 mg/kg per two days over 22 d, nude mice bearing HCT8/ADR tumor): remarkable body weight loss
histological examination of major organs (BALB/c-nu nude mice; at experimental endpoint, 22 d): degeneration and edema and focal cytolysis necrosis in the liver and spleen
organ coefficient of liver and spleen (BALB/c-nu nude mice; iv, at experimental endpoint, 22 d): reduced markedly
